These results are taken from ChEMBL document CHEMBL3259810, “Design and synthesis of 3,4-dihydro-2H-benzo[h]chromene derivatives as potential NF-κB inhibitors” (Bioorg Med Chem Lett, 2014).

Molecules are shown by their SMILES. pIC50: −log10 of the molar value. A value given as a limit tells only on which side of the number the result lay.

Experiment [1] deals with T1, Nuclear factor NF-kappa-B complex (Homo sapiens) (UniProt Q00653+P19838+Q04206). Nature of the experiment: Inhibition of transcriptional activity of NF-kappaB (unknown origin) transfected in LPS-stimulated mouse RAW264.7 cells at 100 uM after 16 hrs by secretory alkaline phosphatase reporter gene assay relative to control. Type of experiment: cell-based. In short, it runs like this:
(§1)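 LPS-stimulated RAW 264.7 macrophages carrying NF-κB-driven SEAP reporter; cell-free media heated 65℃ 5 min, then reacted with 500 µM 4-methylumbelliferyl phosphate, 2 M diethanolamine, 1 mM MgCl₂ in the dark at room temperature for 1 h. Fluorescence read at excitation 360 nm / emission 449 nm (RFU). Percent inhibition tested at 100 μM; IC₅₀ as mean of three experiments.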

Experiment [2] relates to NCI-H23. Nature of the experiment: Cytotoxicity against human NCI-H23 cells assessed as growth inhibition after 72 hrs by SRB assay. In kind it is functional. The settings on record: NCI-H23, 72 h. For orientation: In SRB staining, fixed cells bind dye roughly in proportion to their protein.
The target in experiment [3] is Nuclear factor NF-kappa-B complex (Homo sapiens, UniProt P19838+Q00653+Q04206). The experiment can be described thus: Inhibition of transcriptional activity of NF-kappaB (unknown origin) transfected in LPS-stimulated mouse RAW264.7 cells after 16 hrs by secretory alkaline phosphatase reporter gene assay. Type of experiment: cell-based. The procedure, abridged:
as §1
On the technique in general: Reporter assays use an easily measured gene product as a stand-in for the process of interest.

In experiment [4] the target is T1, Nuclear factor NF-kappa-B complex (Homo sapiens). Nature of the experiment: Potency index, ratio of PDTC IC50 to compound IC50 for inhibition of transcriptional activity of NF-kappaB (unknown origin) transfected in LPS-stimulated mouse RAW264.7 cells.

T1 sequence (P19838 whole entry, looked up): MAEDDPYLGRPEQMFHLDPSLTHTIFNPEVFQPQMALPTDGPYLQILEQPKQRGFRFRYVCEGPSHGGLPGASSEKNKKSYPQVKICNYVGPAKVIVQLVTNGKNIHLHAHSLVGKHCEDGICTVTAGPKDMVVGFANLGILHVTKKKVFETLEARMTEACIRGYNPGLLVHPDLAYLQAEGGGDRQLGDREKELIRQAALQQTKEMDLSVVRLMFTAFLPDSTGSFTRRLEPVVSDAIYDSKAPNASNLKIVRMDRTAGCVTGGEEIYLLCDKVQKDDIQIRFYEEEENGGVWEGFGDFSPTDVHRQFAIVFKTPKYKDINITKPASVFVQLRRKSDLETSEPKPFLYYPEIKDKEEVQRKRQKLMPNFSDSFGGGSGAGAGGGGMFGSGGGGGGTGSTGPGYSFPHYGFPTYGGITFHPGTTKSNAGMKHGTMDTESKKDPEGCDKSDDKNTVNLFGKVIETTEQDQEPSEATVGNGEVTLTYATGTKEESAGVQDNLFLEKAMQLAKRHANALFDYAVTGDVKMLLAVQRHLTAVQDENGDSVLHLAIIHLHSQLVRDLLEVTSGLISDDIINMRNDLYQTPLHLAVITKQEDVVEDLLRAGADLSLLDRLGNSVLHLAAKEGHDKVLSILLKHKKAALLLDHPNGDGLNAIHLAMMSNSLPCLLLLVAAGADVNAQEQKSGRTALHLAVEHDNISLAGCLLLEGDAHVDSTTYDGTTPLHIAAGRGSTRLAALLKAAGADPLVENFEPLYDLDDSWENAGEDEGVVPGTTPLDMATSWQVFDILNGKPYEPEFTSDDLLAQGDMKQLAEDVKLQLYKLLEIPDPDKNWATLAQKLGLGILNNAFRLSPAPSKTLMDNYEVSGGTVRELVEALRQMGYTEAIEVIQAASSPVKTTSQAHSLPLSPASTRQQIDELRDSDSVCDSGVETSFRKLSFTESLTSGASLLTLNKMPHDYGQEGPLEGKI
T1 sequence (Q00653 whole entry, looked up): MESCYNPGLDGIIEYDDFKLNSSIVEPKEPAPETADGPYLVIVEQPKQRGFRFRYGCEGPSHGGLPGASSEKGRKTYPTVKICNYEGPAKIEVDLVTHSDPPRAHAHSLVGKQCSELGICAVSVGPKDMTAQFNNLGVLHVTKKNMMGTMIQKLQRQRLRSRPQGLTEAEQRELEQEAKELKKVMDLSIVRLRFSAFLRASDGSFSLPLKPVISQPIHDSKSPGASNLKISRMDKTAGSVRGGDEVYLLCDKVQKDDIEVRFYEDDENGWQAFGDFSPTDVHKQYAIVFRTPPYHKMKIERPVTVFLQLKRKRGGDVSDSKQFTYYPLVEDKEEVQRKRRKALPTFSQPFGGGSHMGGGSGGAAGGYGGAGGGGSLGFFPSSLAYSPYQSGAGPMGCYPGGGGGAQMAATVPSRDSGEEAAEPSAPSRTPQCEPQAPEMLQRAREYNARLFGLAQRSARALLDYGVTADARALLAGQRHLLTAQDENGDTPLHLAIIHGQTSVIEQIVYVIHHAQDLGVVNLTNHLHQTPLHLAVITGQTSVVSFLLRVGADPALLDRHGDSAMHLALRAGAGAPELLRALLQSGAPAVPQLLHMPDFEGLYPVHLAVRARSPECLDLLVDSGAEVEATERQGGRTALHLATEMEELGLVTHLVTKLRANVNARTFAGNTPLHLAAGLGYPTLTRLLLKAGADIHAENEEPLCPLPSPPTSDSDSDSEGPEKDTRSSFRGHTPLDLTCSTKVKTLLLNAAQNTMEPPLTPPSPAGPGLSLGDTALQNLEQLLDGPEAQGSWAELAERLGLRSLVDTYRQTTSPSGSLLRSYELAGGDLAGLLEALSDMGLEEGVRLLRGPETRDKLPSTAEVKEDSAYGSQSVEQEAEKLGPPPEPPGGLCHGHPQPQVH
T1 sequence (Q04206 whole entry, looked up): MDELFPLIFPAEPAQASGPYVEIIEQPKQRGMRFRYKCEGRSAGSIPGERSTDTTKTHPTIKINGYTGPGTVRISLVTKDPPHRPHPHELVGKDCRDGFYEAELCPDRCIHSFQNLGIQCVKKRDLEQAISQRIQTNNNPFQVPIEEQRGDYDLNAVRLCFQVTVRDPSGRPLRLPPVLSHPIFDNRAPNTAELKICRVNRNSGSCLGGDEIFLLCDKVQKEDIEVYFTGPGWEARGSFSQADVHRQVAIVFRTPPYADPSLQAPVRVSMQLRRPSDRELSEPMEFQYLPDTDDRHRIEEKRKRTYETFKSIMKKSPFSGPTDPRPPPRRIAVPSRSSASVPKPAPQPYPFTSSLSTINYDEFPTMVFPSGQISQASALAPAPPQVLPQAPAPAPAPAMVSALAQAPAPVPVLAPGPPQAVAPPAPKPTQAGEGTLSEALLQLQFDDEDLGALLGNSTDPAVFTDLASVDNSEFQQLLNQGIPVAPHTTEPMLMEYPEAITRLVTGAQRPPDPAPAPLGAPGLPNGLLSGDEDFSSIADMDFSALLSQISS
Nuclear factor NF-kappa-B complex, sequence (P19838 1-433 limits assumed): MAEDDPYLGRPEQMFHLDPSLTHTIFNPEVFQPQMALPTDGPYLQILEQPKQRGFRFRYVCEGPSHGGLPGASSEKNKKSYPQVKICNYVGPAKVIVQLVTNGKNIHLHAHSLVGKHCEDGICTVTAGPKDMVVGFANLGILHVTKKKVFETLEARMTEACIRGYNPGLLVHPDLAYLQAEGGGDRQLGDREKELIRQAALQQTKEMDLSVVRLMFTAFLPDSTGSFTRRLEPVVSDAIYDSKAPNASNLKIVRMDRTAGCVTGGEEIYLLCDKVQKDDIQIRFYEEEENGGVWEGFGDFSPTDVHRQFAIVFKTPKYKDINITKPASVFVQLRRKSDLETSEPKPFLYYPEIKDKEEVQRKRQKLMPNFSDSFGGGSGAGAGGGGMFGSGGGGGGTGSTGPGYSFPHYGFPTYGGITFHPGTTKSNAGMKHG
Nuclear factor NF-kappa-B complex, sequence (Q00653 1-454 limits assumed): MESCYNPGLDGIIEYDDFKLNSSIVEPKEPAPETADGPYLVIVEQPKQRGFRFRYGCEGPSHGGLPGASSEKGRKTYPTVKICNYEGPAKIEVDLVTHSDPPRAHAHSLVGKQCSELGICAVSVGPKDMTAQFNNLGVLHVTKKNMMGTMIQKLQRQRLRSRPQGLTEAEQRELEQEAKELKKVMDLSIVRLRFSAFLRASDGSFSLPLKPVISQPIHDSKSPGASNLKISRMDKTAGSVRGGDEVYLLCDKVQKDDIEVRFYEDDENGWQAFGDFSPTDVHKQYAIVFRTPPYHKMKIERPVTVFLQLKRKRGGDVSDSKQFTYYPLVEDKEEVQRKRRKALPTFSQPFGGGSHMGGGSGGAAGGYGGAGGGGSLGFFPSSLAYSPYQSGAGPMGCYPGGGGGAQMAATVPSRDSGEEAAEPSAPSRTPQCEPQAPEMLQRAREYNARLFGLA
Nuclear factor NF-kappa-B complex, sequence (Q04206 whole entry): as the sequence (Q04206 whole entry, looked up) above

The inhibition is the percentage by which the read-out fell short of the control. For orientation: GI50 means the concentration that inhibits growth by half. For the compound `CCNCC1CCc2ccc3ccccc3c2O1` (stereo unspecified), the inhibition in experiment [1] worked out at 39%. Besides, the GI50 in experiment [2] was more than 30 µM.
One may read the pIC50 as −log10 of the IC50, conventionally taken in molar units. A lower pIC50 goes with a large IC50. Consider `S=C(S)N1CCCC1` [PYRROLIDINE DITHIOCARBAMATE], for which the pIC50 in experiment [3] was 4.43.
In experiment [1], `O=C(Nc1ccccc1)C1CCc2ccc3ccccc3c2O1` (stereo unspecified) displayed an inhibition of 62%. Further, the GI50 in experiment [2] is more than 30 µM. In experiment [3], the pIC50 was 4.36.
Regarding `FC(F)(F)c1ccc(NCC2CCc3ccc4ccccc4c3O2)cc1` (stereo unspecified), in experiment [1], the inhibition stood at 42%. Also, the GI50 in experiment [2] is more than 30 µM.
Consider `O=C(Nc1cccc(Cl)c1)C1CCc2ccc3ccccc3c2O1` (stereo unspecified), for which the inhibition in experiment [1] worked out at 87%. Besides, in experiment [2], the GI50 was more than 30 µM. The compound further gave a pIC50 in experiment [3] of 4.55.
`O=C(NCC1CCc2ccc3ccccc3c2O1)c1ccccc1` (stereo unspecified): the inhibition in experiment [1] is more than 100%. Besides, the GI50 in experiment [2] is 11.4 µM. In experiment [3], this compound had a pIC50 of 4.31.
Take `O=C(Nc1cc(Cl)cc(Cl)c1)C1CCc2ccc3ccccc3c2O1` (stereo unspecified): in experiment [1], the inhibition came out at 52%. Moreover, in experiment [2], the GI50 is more than 30 µM. The same compound showed a pIC50 in experiment [3] of 4.01.
In experiment [1], `CC(C)C(=O)NCC1CCc2ccc3ccccc3c2O1` (stereo unspecified) came in with an inhibition of 31%. In experiment [2], the GI50 is more than 30 µM.
For `Clc1cccc(NCC2CCc3ccc4ccccc4c3O2)c1` (stereo unspecified) the same measures were 36% and 17.2 µM.
The compound `O=C(Nc1ccccc1C(F)(F)F)C1CCc2ccc3ccccc3c2O1` (stereo unspecified) yielded an inhibition in experiment [1] of more than 100%. Moreover, in experiment [4], the Ratio IC50 is 15. Also, the GI50 in experiment [2] worked out at 0.521 µM. This compound also had a pIC50 in experiment [3] of 5.62.
Take `COc1ccc(NC(=O)C2CCc3ccc4ccccc4c3O2)cc1` (stereo unspecified): the inhibition in experiment [1] is more than 100%. Moreover, the GI50 in experiment [2] was 3.98 µM. In experiment [3], this compound showed a pIC50 of 4.89.
For `COc1ccc(NCC2CCc3ccc4ccccc4c3O2)cc1` (stereo unspecified) the same measures were 88%, 12.8 µM and 4.35.
For `O=C(Nc1ccc(Cl)cc1)C1CCc2ccc3ccccc3c2O1` (stereo unspecified) the same measures were more than 100%, 2.79 µM and 5.24.
For `c1ccc(CNCC2CCc3ccc4ccccc4c3O2)cc1` (stereo unspecified) the same measures were more than 100%, 10.4 µM and 4.84.
For the compound `O=C(Nc1ccc(O)cc1)C1CCc2ccc3ccccc3c2O1` (stereo unspecified), the inhibition in experiment [1] is more than 100%. Also, in experiment [2], the GI50 amounted to 11.3 µM. In experiment [3], this compound showed a pIC50 of 5.30.
For `Clc1ccc(NCC2CCc3ccc4ccccc4c3O2)cc1` (stereo unspecified) the same measures were 94%, 29.8 µM and 4.58.
For `CC(C)CNCC1CCc2ccc3ccccc3c2O1` (stereo unspecified), in experiment [1], the inhibition is more than 100%. Besides, the concentration for 50% growth inhibition (GI50) in experiment [2] was found to be 11.7 µM. In experiment [3], this compound had a pIC50 of 4.57.
Consider `CC(=O)NCC1CCc2ccc3ccccc3c2O1` (stereo unspecified), for which the inhibition in experiment [1] turned out to be 35%. In addition, the GI50 in experiment [2] is more than 30 µM.
`CC(C)CCNCC1CCc2ccc3ccccc3c2O1` (stereo unspecified) had an inhibition in experiment [1] of more than 100%. The GI50 in experiment [2] was 11.3 µM. The pIC50 in experiment [3] is 4.59.
As to `O=C(Nc1ccc(Cl)c(Cl)c1)C1CCc2ccc3ccccc3c2O1` (stereo unspecified), the inhibition in experiment [1] amounted to 40%. Moreover, in experiment [2], the GI50 was found to be 23.5 µM.
In experiment [1], `O=C(Nc1ccc(C(F)(F)F)cc1)C1CCc2ccc3ccccc3c2O1` (stereo unspecified) yielded an inhibition of more than 100%. Further, in experiment [2], the GI50 came out at 3.48 µM. The same compound showed a pIC50 in experiment [3] of 4.89.
For `O=C(Nc1cc(C(F)(F)F)cc(C(F)(F)F)c1)C1CCc2ccc3ccccc3c2O1` (stereo unspecified) the same measures were 66%, 11.2 µM and 4.20.
In experiment [1], `FC(F)(F)c1cc(NCC2CCc3ccc4ccccc4c3O2)cc(C(F)(F)F)c1` (stereo unspecified) returned an inhibition of 96%. The GI50 in experiment [2] was determined as 14.6 µM. Besides, the pIC50 in experiment [3] was 4.25.
In the case of `CC(C)CC(=O)NCC1CCc2ccc3ccccc3c2O1` (stereo unspecified), the inhibition in experiment [1] was determined as 77%. In addition, in experiment [2], the GI50 was more than 30 µM. Also, the pIC50 in experiment [3] is 4.25.
As for `COc1cc2c(cc1O)CCC(C(=O)Nc1ccccc1)O2` (stereo unspecified), the pIC50 in experiment [3] is 4.40.
As to `c1ccc(NCC2CCc3ccc4ccccc4c3O2)cc1` (stereo unspecified), the inhibition in experiment [1] was 49%. Also, the GI50 in experiment [2] was determined as 25.8 µM.
As for `O=C(Nc1ccccc1O)C1CCc2ccc3ccccc3c2O1` (stereo unspecified), the inhibition in experiment [1] came out at 91%. Further, in experiment [2], the GI50 was more than 30 µM. This compound gave a pIC50 in experiment [3] of 4.91.
